Test results reported in paper PMC8268672 (Bioorganic Chemistry, 2021).
Converted amounts (≈) assume the structure as drawn.

Columns and labels:
Type in all cases: cell-based
[1] = test system: Aspergillus niger (NCIM 2191); assay: MIC, broth microdilution; settings: NCIM2191, read-out: Minimum inhibitory concentration (MIC), AN
Summary of the method: (§1)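 Antifungal MICs by CLSI broth microdilution in Sabouraud liquid medium. Test compounds and standard drugs are serially diluted two-fold from 512 to 0.25. The fungal broth culture is grown 24 h at 35 °C to a 0.5 McFarland turbidity, then adjusted with sterile solution to the final inoculum.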

[2] = test system: Candida albicans (NCIM 2087); assay: MIC, broth microdilution; settings: NCIM2087, read-out: Minimum inhibitory concentration (MIC), CA
Summary of the method: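 CLSI broth microdilution in Sabouraud liquid medium, with test compound two-fold serially diluted from 512 to 0.25. Fungal broth culture grown 24 h at 35 °C to 0.5 McFarland turbidity, then adjusted with sterile solution to a final […] inoculum. MIC expressed in µg/mL.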

[3] = test system: Aspergillus fumigatus (NCIM 2081); assay: MIC, broth microdilution; settings: NCIM2081, read-out: Minimum inhibitory concentration (MIC), AF
Summary of the method: as §1

[4] = test system: Cryptococcus neoformans (ATCC 9011); assay: MIC, broth microdilution; settings: ATCC9011, read-out: Minimum inhibitory concentration (MIC), CN
Summary of the method: as §1

[5] = test system: Aspergillus niger (NCIM 2191); assay: Agar disk diffusion, inhibition zone; settings: 100 µg/8 mm disc, triplicate, mean ± SD
Summary of the method: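 For the fungal strain, discs soaked in test compound solution (DMSO stock diluted with distilled water) sat on seeded Mueller-Hinton agar. Clotrimazole was the reference. Incubation ran 48 h at 35 °C, in triplicate. Zone of growth inhibition recorded in mm as the mean diameter around each disc.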

[6] = test system: Candida albicans (NCIM 2087); assay: Agar disk diffusion, inhibition zone; settings: 100 µg/8 mm disc, triplicate, mean ± SD
[7] = test system: Aspergillus fumigatus (NCIM 2081); assay: Agar disk diffusion, inhibition zone; settings: 100 µg/8 mm disc, triplicate, mean ± SD
[8] = test system: Cryptococcus neoformans (ATCC 9011); assay: Agar disk diffusion, inhibition zone; settings: 100 µg/8 mm disc, triplicate, mean ± SD
[9] = test system: Escherichia coli (ATCC 8739); assay: MIC, broth microdilution; settings: ATCC8739, read-out: Minimum inhibitory concentration (MIC), EC
Summary of the method: (§2)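 Broth microdilution per CLSI in Mueller-Hinton broth, using two-fold serial dilutions of test compound and reference drugs from 512 to 0.25. Bacterial broth cultures were grown 2-6 h to 0.5 McFarland turbidity, then diluted with sterile solution to the final inoculum. MIC is reported in µg/mL.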

[10] = test system: Pseudomonas aeruginosa (MCCB 0035); assay: MIC, broth microdilution; settings: read-out: Minimum inhibitory concentration (MIC), PA
Summary of the method: as §2

[11] = test system: Klebsiella aerogenes (NCIM-2098); assay: MIC, broth microdilution; settings: NCIM2098, read-out: Minimum inhibitory concentration (MIC), KA
Summary of the method: (§3)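 Antibacterial MICs by CLSI broth microdilution in Mueller-Hinton broth. Test compounds and standard drugs are serially diluted two-fold from 512 to 0.25. The bacterial broth culture is grown 2-6 h to a 0.5 McFarland turbidity, then adjusted with sterile solution to the final inoculum.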

[12] = test system: Staphylococcus aureus (ATCC 29213); assay: MIC, broth microdilution; settings: ATCC29213, read-out: Minimum inhibitory concentration (MIC), SA
Summary of the method: as §3

[13] = test system: Bacillus cereus (NCIM-2458); assay: MIC, broth microdilution; settings: NCIM2458, read-out: Minimum inhibitory concentration (MIC), BC
Summary of the method: as §2

[14] = test system: Escherichia coli (ATCC 8739); assay: Agar disk diffusion, inhibition zone; settings: 100 µg/8 mm disc, triplicate, mean ± SD
Summary of the method: (§4)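 Agar disk diffusion on Mueller-Hinton agar plates seeded with a standard bacterial suspension. Test compound stock in DMSO, diluted with distilled water; 8 mm sterile filter-paper discs soaked in the solution. Ampicillin was the reference. Plates incubated at 35 °C for 24 h, in triplicate. Read-out is the average inhibition-zone diameter (mm) around each disc.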

[15] = test system: Pseudomonas aeruginosa (MCCB 0035); assay: Agar disk diffusion, inhibition zone; settings: 100 µg/8 mm disc, triplicate, mean ± SD
[16] = test system: Salmonella typhimurium (NCIM-2501); assay: Agar disk diffusion, inhibition zone; settings: 100 µg/8 mm disc, triplicate, mean ± SD
[17] = test system: Klebsiella aerogenes (NCIM-2098); assay: Agar disk diffusion, inhibition zone; settings: 100 µg/8 mm disc, triplicate, mean ± SD
[18] = test system: Staphylococcus aureus (ATCC 29213); assay: Agar disk diffusion, inhibition zone; settings: 100 µg/8 mm disc, triplicate, mean ± SD
Summary of the method: as §4

[19] = test system: Bacillus cereus (NCIM-2458); assay: Agar disk diffusion, inhibition zone; settings: 100 µg/8 mm disc, triplicate, mean ± SD
[20] = test system: Lactobacillus casei (NCIM-2651); assay: Agar disk diffusion, inhibition zone; settings: 100 µg/8 mm disc, triplicate, mean ± SD
[21] = test system: Streptococcus pneumonia (ATCC 49619); assay: Agar disk diffusion, inhibition zone; settings: 100 µg/8 mm disc, triplicate, mean ± SD

Compound	MIC [1] [µg/mL]	MIC [2] [µg/mL]	MIC [3] [µg/mL]	MIC [4] [µg/mL]	Diameter of growth inhibition zone, AN [5] [mm]	Diameter of growth inhibition zone, CA [6] [mm]	Diameter of growth inhibition zone, AF [7] [mm]	Diameter of growth inhibition zone, CN [8] [mm]	MIC [9] [µg/mL]	MIC [10] [µg/mL]	MIC [11] [µg/mL]	MIC [12] [µg/mL]	MIC [13] [µg/mL]	Diameter of growth inhibition zone, EC [14] [mm]	Diameter of growth inhibition zone, PA [15] [mm]	Diameter of growth inhibition zone, ST [16] [mm]	Diameter of growth inhibition zone, KA [17] [mm]	Diameter of growth inhibition zone, SA [18] [mm]	Diameter of growth inhibition zone, BC [19] [mm]	Diameter of growth inhibition zone, LC [20] [mm]	other results
Clc1ccccc1C(c1ccccc1)(c1ccccc1)n1ccnc1 [CL, Clotrimazole, reference compound]	16 (≈ 46.4 µM)	4 (≈ 11.6 µM)	1 (≈ 2.9 µM)	2 (≈ 5.8 µM)	23	24	22	19													
Cc1ccc(S(=O)(=O)N2C(=O)CSC2c2cccc(C)c2)cc1 (stereo not drawn) [5s, 2-(3-Methylphenyl)-3-[(4-methylphenyl)sulfonyl]-1,3-thiazolidin-4-one]	128 (≈ 368 µM)	64 (≈ 184 µM)	64 (≈ 184 µM)	128 (≈ 368 µM)	9.6 ± 0.63	10 ± 1.1	9.2 ± 1.5	9 ± 0.5	16 (≈ 46 µM)	64 (≈ 184 µM)	128 (≈ 368 µM)	128 (≈ 368 µM)	64 (≈ 184 µM)	17 ± 1.5	15 ± 0.32	10 ± 0.4	08 ± 1.3	13 ± 1.5	10 ± 0.2	10 ± 0.6	Diameter of growth inhibition zone, SP [21]: 08 ± 0.4 mm
Cc1ccc(C2SCC(=O)N2S(=O)(=O)c2ccc(C)cc2)cc1 (stereo not drawn) [5t, 2-(4-Methylphenyl)-3-[(4-methylphenyl)sulfonyl]-1,3-thiazolidin-4-one]	128 (≈ 368 µM)	128 (≈ 368 µM)	64 (≈ 184 µM)	> 256	9.5 ± 0.9	9.8 ± 0.23	09 ± 1.5	10 ± 0.9	64 (≈ 184 µM)	128 (≈ 368 µM)	> 256	64 (≈ 184 µM)	> 256	12 ± 1.2	11 ± 0.65	07 ± 0.7	07 ± 0.6	12 ± 1.9	07 ± 0.84	08 ± 0.5	Diameter of growth inhibition zone, SP [21]: 07 ± 0.7 mm
Cc1ccc(S(=O)(=O)N2C(=O)CSC2c2ccccc2C)cc1 (stereo not drawn) [5r, 2-(2-Methylphenyl)-3-[(4-methylphenyl)sulfonyl]-1,3-thiazolidin-4-one]	64 (≈ 184 µM)	64 (≈ 184 µM)	128 (≈ 368 µM)	128 (≈ 368 µM)	9.8 ± 0.9	10 ± 0.6	9.6 ± 0.9	11 ± 0.7	64 (≈ 184 µM)	64 (≈ 184 µM)	128 (≈ 368 µM)	64 (≈ 184 µM)	128 (≈ 368 µM)	15 ± 0.69	16 ± 1.9	08 ± 0.6	08 ± 0.3	14 ± 1.1	08 ± 0.4	10 ± 0.7	Diameter of growth inhibition zone, SP [21]: 08 ± 0.8 mm
CC1(C)S[C@@H]2[C@H](NC(=O)[C@H](N)c3ccccc3)C(=O)N2[C@H]1C(=O)O [AA, Ampicillin, reference compound]									1 (≈ 2.86 µM)	4 (≈ 11.4 µM)	8 (≈ 22.9 µM)	2 (≈ 5.72 µM)	4 (≈ 11.4 µM)	18	17	18	17	21	19	20	Diameter of growth inhibition zone, SP [21]: 17 mm
Cc1ccc(S(=O)(=O)N2C(=O)CSC2c2cccc(Cl)c2)cc1 (stereo not drawn) [5f, 2-(3-Chlorophenyl)-3-[(4-methylphenyl)sulfonyl]-1,3-thiazolidin-4-one]	16 (≈ 43.5 µM)	16 (≈ 43.5 µM)	64 (≈ 174 µM)	32 (≈ 87 µM)	11.2 ± 0.6	12 ± 0.35	11.8 ± 1.5	10 ± 0.7	8 (≈ 21.7 µM)	16 (≈ 43.5 µM)	8 (≈ 21.7 µM)	32 (≈ 87 µM)	32 (≈ 87 µM)	18 ± 0.23	18 ± 0.56	14 ± 0.2	18 ± 0.23	20 ± 1.2	12 ± 2.2	14 ± 0.6	Diameter of growth inhibition zone, SP [21]: 18 ± 0.7 mm
